TRPC6 act – mouse TRPC6 channel activators, primary screen, cell-based, HEK293, membrane potential dye; B-score at 10 µM; AID 2550, 2010; HEK293-TRPC6 membrane potential dye fluorescence; hits give high values; 0.13% of 310,000 active;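 active = B-score of the integrated fluorescence ratio above library mean plus 3 SD, and starting fluorescence ratio within library mean plus 5 SD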;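 note: higher score means more depolarization so channel activation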
TRPC6 inhibitor – mouse TRPC6 channel inhibitors, primary screen, cell-based, HEK293, membrane potential dye; Short transient receptor potential channel 6 (Mus musculus), Q61143; ACh-evoked depolarization; hits give low values; B-score at 10 µM; AID 2553, 2010; 1.1% of 310,000 active;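 active = B-score under library mean minus 3 SD, initial fluorescence not abnormally high, positive integrated signal ratio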;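 note: B-score derived from integrated fluorescence ratio over the kinetic read; more negative B-score means stronger inhibition of depolarization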
TRPC4 inh – inhibitors of mouse TRPC4 channel, primary screen, Fluo4 calcium, HEK293 TRPC4beta/mu-opioid cells. DAMGO-evoked Fluo4 calcium flux; hits give low values. 0.39% of 300,000 active. Short transient receptor potential channel 4 (Mus musculus), Q9QUQ5. B-score at 10 µM;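 active = B-score over 3 SD under the library average, no early fluorescence shift, positive overall ratio signal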
Target sequence (Q9QUQ5 whole entry, looked up): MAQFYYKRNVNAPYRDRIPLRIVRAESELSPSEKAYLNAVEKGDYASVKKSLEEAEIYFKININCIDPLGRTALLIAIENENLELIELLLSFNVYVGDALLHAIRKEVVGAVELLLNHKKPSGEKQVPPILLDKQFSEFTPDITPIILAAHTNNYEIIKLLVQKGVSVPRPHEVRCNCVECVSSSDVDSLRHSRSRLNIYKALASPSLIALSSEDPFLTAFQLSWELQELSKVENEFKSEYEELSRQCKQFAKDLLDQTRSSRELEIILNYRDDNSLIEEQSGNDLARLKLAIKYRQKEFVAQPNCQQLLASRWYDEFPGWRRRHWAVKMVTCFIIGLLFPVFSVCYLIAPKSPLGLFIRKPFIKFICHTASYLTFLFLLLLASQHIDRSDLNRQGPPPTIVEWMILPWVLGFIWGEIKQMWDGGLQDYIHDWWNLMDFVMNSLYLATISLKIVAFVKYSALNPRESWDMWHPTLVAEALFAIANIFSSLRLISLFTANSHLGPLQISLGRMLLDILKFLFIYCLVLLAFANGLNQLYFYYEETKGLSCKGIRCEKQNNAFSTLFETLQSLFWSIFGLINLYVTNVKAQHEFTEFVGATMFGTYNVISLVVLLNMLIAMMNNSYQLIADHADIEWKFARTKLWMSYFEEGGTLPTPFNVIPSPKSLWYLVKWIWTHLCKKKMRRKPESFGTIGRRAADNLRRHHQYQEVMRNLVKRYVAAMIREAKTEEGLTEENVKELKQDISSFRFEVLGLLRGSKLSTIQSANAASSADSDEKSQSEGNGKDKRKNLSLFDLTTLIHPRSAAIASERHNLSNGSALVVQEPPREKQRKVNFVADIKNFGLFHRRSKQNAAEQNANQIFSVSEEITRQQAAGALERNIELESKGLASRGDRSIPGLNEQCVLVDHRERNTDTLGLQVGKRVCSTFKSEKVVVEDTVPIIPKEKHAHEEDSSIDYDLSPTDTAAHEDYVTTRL
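test system = HEK293 cells with stable TRPC4beta plus mu-opioid receptor expression | detection = Fluo4 Ca2+ flux fluorescence | read-out = integrated fluorescence ratio relative to baseline, converted to per-well B score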
TRPC4 agonist – activators of mouse TRPC4 channel, primary screen, Fluo4 calcium, HEK293 TRPC4beta/mu-opioid cells; B-score at 10 µM; 0.49% of 310,000 active; AID 2237, 2010; Short transient receptor potential channel 4 (Mus musculus), Q9QUQ5; Fluo4 calcium fluorescence; hits give high values;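 active = B-score above 5 SD of library B-scores, and initial fluorescence ratio not above library mean plus 5 SD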;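 note: positive B-score marks a calcium rise read as TRPC4 activation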
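system = HEK293 cells stably co-expressing mouse TRPC4beta and mu-opioid receptor | schedule = Fluo4 dye loading 45 min at room temperature, 110 s recording | measure = B-scored integrated calcium fluorescence ratio | signal = Fluo4 calcium-sensitive dye fluorescence, kinetic, 1 Hz baseline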
TRPC4 PAM – positive allosteric modulators of TRPC4, primary screen, cell-based, mouse TRPC4beta, HEK293 mu-opioid, Fluo-4 calcium; Short transient receptor potential channel 4 (Mus musculus), Q9QUQ5; DAMGO EC20, Fluo-4 Ca2+ flux; hits give high values; B-score at 10 µM; 0.42% of 310,000 active; AID 2227, 2009;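 active = B-score of calcium response area above 5 SD of library B-scores, with initial fluorescence ratio within 5 SD of library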;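 note: B-score of integrated fluorescence ratio over time as area under calcium response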
TRPC4 sel inh 2 – second selectivity test of TRPC6 inhibitors: effect on mouse TRPC4; shares compounds with TRPC6 inhibitor; 42% of 920 active; inhibition, % at 10 µM; HEK293 TRPC4/MOR, membrane potential dye fluorescence; channel activated by saturating DAMGO dose;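 active = compounds whose fluorescence signal differed from control wells by over 3 SD, either direction, in both duplicate plates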
TRPC4 spec – mouse TRPC4 modulation by TRPC6 hits, confirmation, selectivity assay for TRPC6 inhibitor project, cell-based, HEK293 TRPC4/mu-opioid, membrane potential dye; 61% of 920 active; activity change, negative = inhibition, % at 10 µM; membrane potential fluorescence; shares compounds with TRPC6 inhibitor;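 active = rise or fall in signal beyond 3 SD of buffer-only wells in both replicate plates, either sign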;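 note: integrated kinetic ratio of fluorescence range over baseline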
HEK293 MPD ctr 2-1 – nonspecific membrane potential effects, parental HEK293, confirmation, counter-screen for TRPC6 inhibitor project, cell-based, second counter screen. signal change vs control, % at 10 µM. shares compounds with TRPC6 inhibitor. AID 2779, 2010. parental HEK293 membrane potential dye fluorescence; maximal acetylcholine challenge after compound addition. 31% of 920 active;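 active = membrane potential signal moving either way by over 3 SD of the maximum-effect control, in both duplicate plates, meaning non-specific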
HEK293 MPD ctr-1 – membrane potential modulation in parental HEK293, confirmation, counter-screen for TRPC6 inhibitor project, cell-based; shares compounds with TRPC6 inhibitor; parental HEK293 membrane potential dye fluorescence; membrane potential signal change, % at 10 µM; 60% of 920 active; AID 2780, 2010;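 active = membrane potential signal shifting up or down by more than 3 SD of buffer-only wells, on both duplicate plates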
HEK293 MPD ctr-2 – parental HEK293 membrane potential modulation, confirmation, counter-screen for TRPC6 modulator project, cell-based; shares compounds with TRPC6 inhibitor; membrane potential dye fluorescence; membrane potential signal change, % at 10 µM; 51% of 2,400 active;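 active = membrane potential signal moves up or down beyond 5 SD from buffer-only wells, on both duplicate plates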
HEK293 MPD ctr 2-2 – parental HEK293 nonspecific activity of TRPC6 modulators, second screen | shares compounds with TRPC6 inhibitor | membrane potential dye fluorescence; after compound, maximal acetylcholine stimulation | inhibition, % at 10 µM | 14% of 2,400 active | AID 488926;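 active = membrane potential signal drops by more than 5 SD from the mean control signal, in both duplicate plates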;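 note: plate controls were acetylcholine ECmax control wells for no effect and buffer only wells for full effect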
TRPC4 ctr mod – TRPC4 modulation by TRPC6 hit compounds, confirmation, selectivity assay for TRPC6 modulator project, cell-based, HEK293 TRPC4/mu-opioid, membrane potential dye, mouse; shares compounds with TRPC6 inhibitor; membrane potential fluorescence; percent change from control (negative = decrease, positive = increase), % at 10 µM; 69% of 2,400 active; AID 488927, 2010;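 active = membrane potential signal moved up or down beyond 5 SD of buffer control wells, in both duplicate plates, actives on both sides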;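 note: plate controls were assay buffer wells for no effect and DAMGO maximal-effect wells for full effect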
TRPC4/MOR inh 2 – second check of whether TRPC6 modulators also affect mouse TRPC4. shares compounds with TRPC6 inhibitor. HEK293 TRPC4/mu-opioid, membrane potential dye fluorescence; stimulated with maximal-effect DAMGO. AID 488928. inhibition, % at 10 µM. 55% of 2,400 active;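 active = drop in membrane potential signal beyond 5 SD of the control wells in both duplicate plates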;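 note: TRPC4 counter screen for TRPC6 hits run under conditions tuned for TRPC6 not TRPC4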
TRPC6 block conf – mouse TRPC6 channel inhibitors, confirmation, HEK293 cells, membrane potential dye, duplicate; 43% of 3,300 active; shares compounds with TRPC6 inhibitor; ACh-evoked depolarization; inhibition, % at 10 µM; AID 488960, 2010;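 active = fluorescence ratio falls more than 5 SD below the full-stimulation control mean, in both duplicate runs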;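 note: integrated fluorescence ratio of peak minus minimum over baseline after agonist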
TRPC6 act confirm – mouse TRPC6 channel activators, confirmation, HEK293 cells, membrane potential dye, duplicate; 11% of 2,800 active; shares compounds with TRPC6 inhibitor; HEK293-TRPC6 membrane potential dye fluorescence, FDSS; AID 488961, 2010; activation, % at 10 µM;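 active = ratio signal rise beyond 5 SD above unstimulated control wells' mean, seen in both duplicate runs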;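 note: plate controls were buffer EC0 wells for no effect and acetylcholine ECmax response for full effect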
* hit, by the source's call; i = inactive; . = not tested or not shown; + = active, no number. Rows were chosen to be rich in hits. Some 2.3% of all compounds tested hit in one or more screens of this group.

SMILES	TRPC6 act	TRPC6 inhibitor	TRPC4 inh	TRPC4 agonist	TRPC4 PAM	HEK293 MPD ctr-2	HEK293 MPD ctr 2-2	TRPC4 ctr mod	TRPC4/MOR inh 2	TRPC6 block conf	TRPC6 act confirm	others
CCn1ccnc1CN(C)C(=O)C1CCC(=O)N(Cc2cccc(C(F)(F)F)c2)C1 (stereo not given)	i	i	i	i	i	.	.	.	.	.	.
CC(C)c1ccc(S(=O)(=O)N2CCN(C(=O)c3ccco3)CC2)cc1	12*	-11*	i	i	i	i	i	12%*	i	106%*	122%*
Cc1cccn2c(=O)c3cc(C(=O)NCCc4ccccc4)c(=N)n(Cc4ccco4)c3nc12	i	i	i	i	i	.	.	.	.	.	.
COc1ccc2nc(/N=C(\N)NC(=O)C(C)(C)C)nc(C)c2c1	i	i	i	i	i	.	.	.	.	.	.
Cc1nn(C(C)C(=O)N2CCOCC2)c(C)c1[N+](=O)[O-] (stereo not given)	i	i	i	i	i	.	.	.	.	.	.
CC(C)(C)c1ccc(C2=CSC3=NCCN23)cc1	i	i	i	i	i	.	.	.	.	.	.
COc1cccc(NC(=O)Cc2nnc(SCC(=O)NC3CCCCC3)n2C)c1	i	i	i	i	i	.	.	.	.	.	.
Cc1ccc(C)c(CNC(=O)Nc2ccccc2)c1	i	i	i	i	i	.	.	.	.	.	.
Cc1cnc(C(=O)OC(C(=O)c2c[nH]c3ccccc23)c2ccccc2)cn1 (stereo not given)	i	i	i	i	i	.	.	.	.	.	.
CCOC(=O)c1c(CSc2ccc(C)cc2)n(C)c2cc(Br)c(O)c(CN(C)C)c12	i	-5.9*	i	i	i	i	i	i	64%*	47%*	i
CC[N+](C)(CC)CCC(c1ccccc1)C1CCCCC1 (stereo not given)	i	-9.6*	i	i	i	.	.	.	.	81%*	i	TRPC4 sel inh 2=i;TRPC4 spec=i;HEK293 MPD ctr 2-1=-16%*;HEK293 MPD ctr-1=i
Cc1ccc(-c2nc(C(=O)NCCCN3CCOCC3)cc3c2[nH]c2ccccc23)cc1	i	-6.6*	i	i	i	.	.	.	.	i	i	TRPC4 sel inh 2=58%*;TRPC4 spec=-16%*;HEK293 MPD ctr 2-1=i;HEK293 MPD ctr-1=-166%*
Cc1ccc2cc(CN(CCN3CCCC3)C(=O)Nc3ccccc3)c(=O)[nH]c2c1C	i	-5*	i	i	i	i	i	i	54%*	46%*	i
CC1=NN(c2ccc(C(=O)OC(C)C)cc2)C(=O)/C1=C\C=C\c1ccco1	i	-6.3*	i	i	i	i	i	i	45%*	i	i
COc1ccc(NC(=O)c2ccccc2Oc2ccccc2)cc1	i	i	i	i	i	.	.	.	.	.	.
COC(=O)CSc1nc2sc3c(c2c(=O)n1C1CCCCC1)CCN(C)C3	i	-9.4*	i	i	i	.	.	.	.	i	i	TRPC4 sel inh 2=78%*;TRPC4 spec=i;HEK293 MPD ctr 2-1=i;HEK293 MPD ctr-1=-212%*
O=C(Nc1ccc(CN2CCOCC2)cc1)c1ccc(-c2cccc([N+](=O)[O-])c2)o1	i	i	i	i	i	.	.	.	.	.	.
CCN1CCN(c2ccc(S(=O)(=O)N3CCCCC3)cc2NC(=O)COc2ccc(Cl)cc2)CC1	i	i	i	i	i	.	.	.	.	.	.
N=c1c(C(=O)NCC2CCCO2)cc2c(=O)n3ccccc3nc2n1Cc1cccnc1 (stereo not given)	i	-7.5*	i	i	i	i	84%*	-100%*	33%*	50%*	i
Cc1ccc([N+](=O)[O-])c(OCCCN2CCC(Cc3ccccc3)CC2)c1	i	-5.2*	i	i	i	i	i	i	73%*	53%*	i
CCOC(=O)C1CCCN(S(=O)(=O)c2cc3[nH]c(=O)c(=O)[nH]c3cc2C)C1 (stereo not given)	i	i	i	i	i	.	.	.	.	.	.
O=C(CSc1nnc(NC(=O)c2ccccc2)s1)NCc1ccco1	i	i	i	i	i	.	.	.	.	.	.
CC(C)Nc1ccc(Nc2ccnc3cc4ccccc4cc23)cc1	i	-6.2*	i	i	i	i	i	i	54%*	i	i
Cc1ccc(C)c(N2CCN(c3ccncc3N)CC2)c1	i	-6.5*	i	i	i	i	i	i	52%*	i	i

Compound activity as filed in PubChem.
